# Like-named read-outs stand apart in the source and are kept apart here.
# Columns and labels:
# [1] = Single-dose plasma pharmacokinetics of oral ixazomib by hepatic function group; assay type: in vivo, human; settings: for AUC(0-t) / Tmax: human, plasma; for AUC(0-t): oral; for Tmax: po; for Dose-normalized AUC 0–last (total) / Unbound AUC 0-last / Unbound dose-normalized AUC 0–last / C max (total) / Dose-normalized C max (total) / Unbound C max / Unbound dose-normalized C max: geometric mean (%CV)
# How it was run: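 Solid tumour patients took a single oral dose on day 1. Moderate impairment was total bilirubin >1.5–3 × ULN and severe >3 × ULN. Plasma was sampled predose and 0.5–336 h post-dose and assayed by validated reverse-phase LC/MS/MS. Parameters were noncompartmental. Dose-normalized values were log-transformed, with ratios and 90% CI versus normal from a mixed-effects ANOVA, group fixed.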
# [2] = cited from earlier work
# plasma proteins = assay type: in vitro ADME, human
# How it was run: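 Each patient's predose plasma was spiked with test compound at 70 or 280 ng ml−1 and run in triplicate by rapid equilibrium dialysis. Dialysis was 3 h at 37 °C against isotonic sodium phosphate buffer (120 mM, pH 7.5) across an 8000-Da cut-off membrane. Donor plasma and receiver buffer were each mixed 50:50 with the opposite matrix and quantified by LC/MS/MS.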
# [3] = moderate impairment vs. normal function
# [4] = moderate impairment, 2.3 mg, n = 10
# [5] = moderate impairment, 2.3 mg, n = 13
# [6] = moderate/severe hepatic impairment combined
# [7] = moderate/severe impairment combined vs. normal function
# [8] = severe impairment vs. normal function
# [9] = severe impairment, 1.5 mg, n = 11
# [10] = severe impairment, 1.5 mg, n = 18
compound,measurement,setting,value
CC(C)C[C@H](NC(=O)CNC(=O)c1cc(Cl)ccc1Cl)B(O)O [ixazomib],AUC(0-t),[1]; 1.5 mg,489 ng·h/mL
same,AUC(0-t),[1]; 2.3 mg,846 ng·h/mL
same,AUC(0-t),[1]; 4 mg,1160 ng·h/mL
same,Tmax,[1],0.95 to 1.5 h
same,Tmax,[1]; 1.5 mg,1.21 h
same,Tmax,[1]; 2.3 mg,1.5 h
same,Tmax,[1]; 4 mg,0.95 h
same,"unbound dose-normalized C max, percent higher than normal hepatic function",[1]; moderate hepatic impairment,27%
same,"Geometric least squares mean ratio (90% CI), total dose-normalized AUC 0–last",[1]; [3],"1.27 (0.77, 2.11)"
same,"Geometric least squares mean ratio (90% CI), total dose-normalized C max",[1]; [3],"1.21 (0.74, 2.00)"
same,"Geometric least squares mean ratio (90% CI), unbound dose-normalized AUC 0–last",[1]; [3],"1.32 (0.70, 2.50)"
same,"Geometric least squares mean ratio (90% CI), unbound dose-normalized C max",[1]; [3],"1.27 (0.74, 2.18)"
same,Dose-normalized AUC 0–last (total),[1]; [4],368 (49) h·ng ml^−1 mg^−1
same,Unbound AUC 0-last,[1]; [4],7.33 (61) h·ng ml^−1
same,Unbound dose-normalized AUC 0–last,[1]; [4],3.19 (61) h·ng ml^−1 mg^−1
same,C max (total),[1]; [5],42.5 (63) ng ml^−1
same,Dose-normalized C max (total),[1]; [5],18.5 (63) ng ml^−1 mg^−1
same,Unbound C max,[1]; [5],0.372 (80) ng ml^−1
same,Unbound dose-normalized C max,[1]; [5],0.162 (80) ng ml^−1 mg^−1
same,"total dose-normalized C max, percent higher than normal hepatic function",[1]; [6],17%
same,"unbound dose-normalized C max, percent higher than normal hepatic function",[1]; [6],24%
same,"Geometric least squares mean ratio (90% CI), total dose-normalized AUC 0–last",[1]; [7],"1.20 (0.79, 1.82)"
same,"Geometric least squares mean ratio (90% CI), total dose-normalized C max",[1]; [7],"1.17 (0.77, 1.78)"
same,"Geometric least squares mean ratio (90% CI), unbound dose-normalized AUC 0–last",[1]; [7],"1.27 (0.75, 2.16)"
same,"Geometric least squares mean ratio (90% CI), unbound dose-normalized C max",[1]; [7],"1.24 (0.79, 1.95)"
same,C max (total),"[1]; normal function, 4 mg, n = 12",61.0 (54) ng ml^−1
same,Dose-normalized AUC 0–last (total),"[1]; normal function, 4 mg, n = 12",289 (41) h·ng ml^−1 mg^−1
same,Dose-normalized C max (total),"[1]; normal function, 4 mg, n = 12",15.3 (54) ng ml^−1 mg^−1
same,Unbound AUC 0-last,"[1]; normal function, 4 mg, n = 12",9.65 (50) h·ng ml^−1
same,Unbound C max,"[1]; normal function, 4 mg, n = 12",0.509 (47) ng ml^−1
same,Unbound dose-normalized AUC 0–last,"[1]; normal function, 4 mg, n = 12",2.41 (50) h·ng ml^−1 mg^−1
same,Unbound dose-normalized C max,"[1]; normal function, 4 mg, n = 12",0.127 (47) ng ml^−1 mg^−1
same,"unbound dose-normalized AUC0–last, percent higher than normal hepatic function",[1]; severe hepatic impairment,23%
same,"unbound dose-normalized C max, percent higher than normal hepatic function",[1]; severe hepatic impairment,21%
same,"Geometric least squares mean ratio (90% CI), total dose-normalized AUC 0–last",[1]; [8],"1.13 (0.69, 1.84)"
same,"Geometric least squares mean ratio (90% CI), total dose-normalized C max",[1]; [8],"1.14 (0.72, 1.82)"
same,"Geometric least squares mean ratio (90% CI), unbound dose-normalized AUC 0–last",[1]; [8],"1.23 (0.66, 2.29)"
same,"Geometric least squares mean ratio (90% CI), unbound dose-normalized C max",[1]; [8],"1.21 (0.74, 2.01)"
same,Unbound AUC 0-last,[1]; [9],4.44 (63) h·ng ml^−1
same,Unbound dose-normalized AUC 0–last,[1]; [9],2.96 (63) h·ng ml^−1 mg^−1
same,C max (total),[1]; [10],26.1 (70) ng ml^−1
same,Dose-normalized C max (total),[1]; [10],17.4 (70) ng ml^−1 mg^−1
same,Unbound C max,[1]; [10],0.232 (84) ng ml^−1
same,Unbound dose-normalized C max,[1]; [10],0.154 (84) ng ml^−1 mg^−1
same,half-life,[2]; after oral dosing,96 to 220 h
same,renal clearance,[2],0 to 0.51 L/h
same,median time to reach peak concentration (T max),[2]; clinical studies,0.5 to 2.0 h
same,effect of mild hepatic impairment on PK,"[2]; population PK analysis, cancer patients, NCI ODWG criteria",no clinically relevant PK changes
same,effect of mild and moderate renal impairment on PK,"[2]; population PK analysis, creatinine clearance ≥30 ml min^−1",did not alter ixazomib PK
same,bound fraction (mean ± SD),plasma proteins; moderate hepatic impairment group,99.1 ± 0.37%
same,bound fraction (mean ± SD),plasma proteins; normal hepatic function group,99.2 ± 0.34%
same,bound fraction (mean ± SD),plasma proteins; severe hepatic impairment group,99.0 ± 0.45%
